Assay results published in ChEMBL document CHEMBL1255572, “Novel pyrimidines as acid pump antagonists (APAs)” (Bioorg Med Chem Lett, 2010).
Counter-ions that a name gives are not always drawn.

Assays:
[1] = Inhibition of H+/K+/ATPase
In short: (§1)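 Ion-leaky membrane vesicles enriched in H+/K+-ATPase prepared from pig stomach. Lyophilized vesicles in 5 mM Pipes/Tris pH 6.1 preincubated 5 min with compound at various concentrations. K+-containing or K+-free buffer then added, ATP substrate added, and incubated 30 min at 37 °C. Colorimetric reagent stopped the reaction and Pi was read at 620 nm. K+-stimulated activity is the difference between with and without K+. IC50 by Litchfield–Wilcoxon.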

[2] = Inhibition of H+/K+/ATPase at 4 uM; in short: as §1

For COc1ccc2c(c1)C(C)N(c1nc(C(=O)c3ccc(F)cc3)nc(C)c1C)CC2 (centres undefined), the IC50 [1] was 1.12 µM.

With Cc1ccc2c(c1)CCN(c1nc(C(C)(C)c3ccc(F)cc3)nc(C)c1C)C2C (centres undefined) the IC50 [1] was 1.76 µM.

Work on COc1ccc2c(c1)CCN(c1nc(Cc3ccc(F)cc3)nc(C)c1C)C2C (centres undefined) yielded an IC50 [1] of 0.17 µM.

Compound Cc1ccc2c(c1)CCN(c1nc(C(=O)c3ccc(F)cc3)nc(C)c1C)C2C (centres undefined) has an IC50 [1] of 1.91 µM.

For COc1ccc2c(c1)C(C)N(c1nc(C(C)(C)c3ccc(F)cc3)nc(C)c1C)CC2 (centres undefined), the inhibition [2] was 34.2%.

Cc1nc(Cc2ccc(F)cc2)nc(N2CCc3cc(Cl)ccc3C2C)c1C (centres undefined) showed an IC50 [1] of 0.94 µM.

Work on Cc1ccc2c(c1)CCN(c1nc(C(O)c3ccc(F)cc3)nc(C)c1C)C2C (centres undefined) yielded an IC50 [1] of 1.51 µM.

Cc1ccc2c(c1)C(C)N(c1nc(Cc3ccc(F)cc3)nc(C)c1C)CC2 (centres undefined) showed an IC50 [1] of 0.3 µM.

In the case of Cc1nc(Nc2ccc(F)cc2)nc(N2CCc3ccccc3C2C)c1C (centres undefined) [REVAPRAZAN HYDROCHLORIDE], the IC50 [1] is reported as 0.35 µM.

With Cc1ccc2c(c1)CCN(c1nc(Cc3ccc(F)cc3)nc(C)c1C)C2C (centres undefined) the IC50 [1] was 0.23 µM.

Cc1nc(Cc2ccc(F)cc2)nc(N2CC(C)c3ccccc3C2C)c1C (centres undefined) showed an IC50 [1] of 0.61 µM.

In the case of COc1ccc2c(c1)C(C)N(c1nc(Cc3ccc(F)cc3)nc(C)c1C)CC2 (centres undefined), the IC50 [1] is reported as 0.052 µM.

For Cc1ccc2c(c1)CCN(c1nc(C(F)c3ccc(F)cc3)nc(C)c1C)C2C (centres undefined), the IC50 [1] was 1.13 µM.

In the case of Cc1ccc2c(c1)CCN(c1nc(C3(c4ccc(F)cc4)CC3)nc(C)c1C)C2C (centres undefined), the IC50 [1] is reported as 1.29 µM.

In the case of Cc1cccc2c1C(C)N(c1nc(Cc3ccc(F)cc3)nc(C)c1C)CC2 (centres undefined), the IC50 [1] is reported as 0.7 µM.

Work on Cc1nc(Cc2ccc(F)cc2)nc(N2CCc3c(Cl)cccc3C2C)c1C (centres undefined) yielded an IC50 [1] of 1.99 µM.

Compound Cc1nc(Cc2ccc(F)cc2)nc(N2CCc3ccc(F)cc3C2C)c1C (centres undefined) has an IC50 [1] of 1.24 µM.

Compound COc1ccc2c(c1)C(C)N(c1nc(C3(c4ccc(F)cc4)CC3)nc(C)c1C)CC2 (centres undefined) has an inhibition [2] of 1.4%.

With Cc1nc(Cc2ccc(F)cc2)nc(N2CCc3ccc(Cl)cc3C2C)c1C (centres undefined) the IC50 [1] was 1.63 µM.
